Published values gathered from unrelated publications.
Each line is one published result; the experiments were not run side by side.
Target: Mitogen-activated protein kinase kinase kinase 3 (MAP3K3, Homo sapiens, UniProt Q99759)
Sequence (Q99759 1-626, as in one of the studies): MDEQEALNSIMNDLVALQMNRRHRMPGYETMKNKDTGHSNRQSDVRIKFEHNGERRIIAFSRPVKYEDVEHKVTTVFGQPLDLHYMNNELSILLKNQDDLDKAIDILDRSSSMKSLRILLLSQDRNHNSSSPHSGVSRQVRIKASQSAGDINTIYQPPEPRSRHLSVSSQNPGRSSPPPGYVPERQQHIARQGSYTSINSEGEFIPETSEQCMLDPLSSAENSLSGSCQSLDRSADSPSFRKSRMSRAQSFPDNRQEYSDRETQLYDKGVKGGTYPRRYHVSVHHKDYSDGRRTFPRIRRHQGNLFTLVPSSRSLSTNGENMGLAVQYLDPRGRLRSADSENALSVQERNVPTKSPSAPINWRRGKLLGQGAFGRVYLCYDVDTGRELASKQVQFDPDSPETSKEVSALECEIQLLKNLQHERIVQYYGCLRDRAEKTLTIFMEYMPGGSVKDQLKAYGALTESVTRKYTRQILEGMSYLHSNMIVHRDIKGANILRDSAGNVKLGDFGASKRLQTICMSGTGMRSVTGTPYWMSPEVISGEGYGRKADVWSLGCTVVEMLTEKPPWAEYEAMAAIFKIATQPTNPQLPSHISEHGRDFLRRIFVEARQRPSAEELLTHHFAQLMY

Structure (SMILES)	read-out	mode	method	tested at	measurement	value
Cc1ccc(C(=O)NCc2ccsc2)cc1C#Cc1cn(C(C)C)c2ncnc(N)c12	enzyme activity	inhibitor	–	1 µM	activity vs control	70%
O=C(Nc1cnn(-c2csc(C(=O)NC3COC3)c2)c1)Nc1c(F)cccc1Cl	enzyme activity	inhibitor	–	5 µM	remaining activity	81.9%
CC(C)(O)[C@H]1CC[C@H](Nc2ccc3ncc(-c4cccc(C(F)(F)F)c4)n3n2)CC1	enzyme activity	inhibitor	–	1 µM	remaining activity	92.2%
Cc1ccc(C(=O)Nc2ccc(CN3CCN(C)CC3)c(C(F)(F)F)c2)cc1C#Cc1cnc2cccnn12	enzyme activity	inhibitor	–	23.5 nM	remaining activity	34%
CS(=O)(=O)c1cc(C2(NC(=O)c3cncc4c3cnn4-c3ccc(F)cc3)CC2)ccn1	cell-free assay	–	competition with immobilised ligand	1 µM	remaining binding	92%
COc1cc(Nc2c(C#N)cnc3cc(OCCCN4CCN(C)CC4)c(OC)cc23)c(Cl)cc1Cl	cell-free assay	–	–	0.5 µM	remaining signal	11.8%
O=C(Nc1cnn(-c2csc(C(=O)NC3COC3)c2)c1)Nc1ccccc1Cl	enzyme activity	inhibitor	–	5 µM	remaining activity	113%
O=C(NCc1ncc(C(F)(F)F)cc1Cl)c1ccc2c(c1)C1(CCS(=O)(=O)CC1)[C@H](C1CC1)N2S(=O)(=O)c1ccc(F)cc1	cell-free assay	–	competition with immobilised ligand	1 µM	remaining binding	74%
CC(C)(C)c1nc2c(s1)c1nc(N)ncc1c1ccc(NS(=O)(=O)c3c(F)cccc3F)c(F)c12	enzyme activity	inhibitor	radiometric	1 µM	remaining activity	117%
Nc1ncnc2occ(-c3ccc(NC(=O)Nc4cc(C(F)(F)F)ccc4F)cc3)c12	cell-free assay	inhibitor	–	20 µM	remaining signal	4.3%
Cc1nc(C2CCN(C(=O)c3ccc(OC(F)(F)F)cc3N)CC2)c2ncc(N3CCN(C)CC3)cc2n1	cell-free assay	–	competition with immobilised ligand	1 µM	remaining binding	92%
O=C1Nc2ccc(Cl)cc2C1=Cc1cc(Cl)c(O)c(Cl)c1	cell-free assay	–	–	0.5 µM	remaining signal	101%
CN(c1ccnc(CNc2nc(Nc3ccc4c(c3)CC(=O)N4)ncc2C(F)(F)F)n1)S(C)(=O)=O	cell-free assay	–	competition with immobilised ligand	1 µM	remaining binding	44%
COc1ccc(F)cc1C(=O)NCc1ccc(-c2nn([C@@H](C)C(F)(F)F)c(N)c2C(N)=O)cc1	target engagement in cells	inhibitor	chemoproteomics	10 µM	inhibition	-38.5%
CN([C@@H]1CCc2c(CC(=O)O)c3cc(S(C)(=O)=O)ccc3n2C1)S(=O)(=O)c1ccc(F)cc1	cell-free assay	–	competition with immobilised ligand	1 µM	remaining binding	85%
COc1cc2c(N3CCN(C(=O)Nc4ccc(OC(C)C)cc4)CC3)ncnc2cc1OCCCN1CCCCC1	cell-free assay	–	–	0.5 µM	remaining signal	106%
